The values below come from ChEMBL document CHEMBL3792364, “Identification and biological activity of 6-alkyl-substituted 3-methyl-pyridine-2-carbonyl amino dimethyl-benzoic acid EP4 antagonists” (Bioorg Med Chem Lett, 2016).

The target in series [1] is T1, Prostaglandin E2 receptor EP4 subtype (Homo sapiens, UniProt P35408). The series can be described thus: Antagonist activity against EP4 in human whole blood assessed as reversal of PGE2-mediated suppression of LPS-induced TNF-alpha production preincubated for 30 mins followed by LPS stimulation measured after 20 to 24 hrs by enzyme immunoassay. The class given is tissue-based. Put shortly: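 Pooled blood from donors free of NSAIDs or celecoxib for 48 h and of glucocorticoids for 2 weeks. Blood pretreated 30 min at 37 °C, 5% CO2 with compound in DMSO (7-point curve, triplicate). LPS […] ± 10 nM PGE2 (final) added, then incubated 20–24 h. Plasma TNFα read at A450-A650. IC50 from sigmoidal nonlinear fit; geometric mean of independent runs.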

For series [2], the target named is T1, Prostaglandin E2 receptor EP4 subtype. Description: Antagonist activity against human EP4 expressed in HEK293 cells assessed as inhibition of PGE2-stimulated production of cAMP incubated for 20 mins by HTRF assay. The series is classed as functional, cell-based.
Series [3] is described as follows: Aqueous solubility of compound at pH 6 at 2 mM after 20 hrs by HPLC. The series is classed as physicochemical. The following applies: aqueous medium. The gist of the method:
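Samples in DMSO dried 12 h, then redissolved at pH 6 at a 2 mM target concentration. Stirred 20 h, filtered through 0.7 µm GF filter. Filtrate concentration measured by HPLC against a DMSO standard curve.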

pIC50: −log10 of the molar value. Converted amounts (≈) assume the structure as drawn.

A word on the pIC50: it is −log10 of the IC50, conventionally taken in molar units. Usually solubility stands for how much of the substance goes into solution per volume.

T1 sequence (P35408 whole entry): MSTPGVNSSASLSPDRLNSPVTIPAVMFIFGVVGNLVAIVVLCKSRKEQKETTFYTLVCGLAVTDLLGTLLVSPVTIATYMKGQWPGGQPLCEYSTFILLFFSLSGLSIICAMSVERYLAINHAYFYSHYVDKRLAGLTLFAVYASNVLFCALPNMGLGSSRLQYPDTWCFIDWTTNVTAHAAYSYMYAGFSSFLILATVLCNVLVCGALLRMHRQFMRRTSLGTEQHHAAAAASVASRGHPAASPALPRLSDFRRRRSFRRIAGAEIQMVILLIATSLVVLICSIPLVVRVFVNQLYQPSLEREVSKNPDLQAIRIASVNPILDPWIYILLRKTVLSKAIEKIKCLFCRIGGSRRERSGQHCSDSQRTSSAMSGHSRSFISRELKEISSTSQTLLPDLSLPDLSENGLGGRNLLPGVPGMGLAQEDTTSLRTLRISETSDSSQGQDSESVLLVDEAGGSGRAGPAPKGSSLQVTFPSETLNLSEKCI

Regarding `Cc1ccc(N2CCC(F)(F)CC2)nc1C(=O)Nc1c(C)cc(C(=O)O)cc1C`, the pIC50 was 5.94 in series [1] and 8.79 in series [2].
Regarding `Cc1ccc(N2CCC(C)(O)CC2)nc1C(=O)Nc1c(C)cc(C(=O)O)cc1C`, the values for the pIC50 in series [1] and in series [2] were 5.44 and 7.40, respectively. Also, the concentration in solution in series [3] (solubility at 20 h, 2000 µM) came to 817 µg/mL (≈ 2060 µM).
As for `Cc1ccc(N2CCCC(CO)C2)nc1C(=O)Nc1c(C)ccc(C(=O)O)c1C` (stereo unspecified), the results for the pIC50 in series [1] and in series [2] were 5.54 and 7.85, respectively.
In the case of `Cc1ccc(N2CCC(C)(O)CC2)nc1C(=O)Nc1c(C)ccc(C(=O)O)c1C`, in series [2], the pIC50 is 7.06.
Consider `Cc1ccc(N2CCC(O)CC2)nc1C(=O)Nc1c(C)ccc(C(=O)O)c1C`, for which the pIC50 in series [1] was 5.84; in series [2] it was 7.71. In series [3], this molecule gave a solubility at 20 h, 2000 µM of 784 µg/mL (≈ 2040 µM).
